Assay results as given in PubChem BioAssay.
The source made the active and inactive calls.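 How the source made its calls, unless noted: active means viability at or under a set limit in both replicates, limit being median viability minus 3 SD (cut at about 48% in these data, passing the limit was not always enough); inconclusive means at or under the limit in just one replicate; inactive means at or above the limit in both replicates.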

How the values were obtained:
[1] = Her2 expression decrease, cell viability multiplex – SKBR3 breast tumor cells, AlphaScreen, ATP viability, primary screen (AID 461;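 active means Her2 level under about 52% in both replicate screens, with viability over 70% of control, limit read from the data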;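 on Her2 level: lower value means less Her2 protein in the cells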;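 on viability: percent of carrier control wells set as 100% viability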); settings: SKBR3 Her2 protein level, 18-24 h, measured here: SKBR3 viability, ATP luminescence, at 10 µM
[2] = biological target: Receptor tyrosine-protein kinase erbB-2 (Homo sapiens) (UniProt P04626); assay: as above; settings: 18-24 h, at 10 µM, stronger effect = lower value
[3] = reduced viability of SK-BR-3 breast cancer cells – cell-based, 24 h, human, pilot screen (AID 572;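 active means viability at or below 10% of carrier control in both of two separate runs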;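 further: compound exposure lasted between 18 and 24 h rather than exactly 24 h; 100% = carrier-treated control wells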); settings: SK-BR-3 viability, CellTiter-Glo luminescence, at 10 µM, stronger effect = lower value
[4] = HUVEC growth inhibition – cell-based, human, primary screen (AID 575;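 active means viability at or below 30% in both replicate assays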;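 further: 100% = median of untreated cell wells with 0.1% DMSO on each plate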); settings: HUVEC proliferation, CellTiter-Glo luminescence, 72 h; at 10 µM; stronger effect = lower value
Procedure, shortened: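 Test system: HUVEC primary cells. Quantity: 1250 endothelial cells in each well. Dosing: single-point 10 µM, DMSO 0.1% final. Incubation: 72 h treatment at 37 °C. Measured by: CTG luminescence. Control set: DMSO cell controls and MePR drug controls. Plate: collagen-coated 384-well format.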

[5] = H69AR cell proliferation blockers – human, duplicate replicates, primary screen (AID 580); settings: H69AR lung tumor cells viability, ATP luminescence, 72 h; at 10 µM; stronger effect = lower value;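 further: 100% = mean luminescence of untreated wells and 0% = no signal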
[6] = MRP1 drug-resistance reversers in H69AR cells – cell-based, doxorubicin co-treatment, pilot screen (AID 601;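 active means viability loss from added drug above about 55%, and viability with drug at most 40%, in both replicates, limit read from the data, passing the limit was not always enough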); settings: CellTiter-Glo, 72 h, at 10 µM; for differential viability (reversal): stronger effect = higher value
[7] = yeast transport mutant growth inhibition pilot in 384-well plates, post-Golgi transport modulator project (AID 636; in the data active means inhibition above about 31%); settings: absorbance 615 nm, about 18 h, stronger effect = higher value
[8] = growth suppression of yeast trafficking mutant, preliminary HTS, modulators of trafficking downstream of Golgi apparatus project, 1536-format plate, OD 615 nm (AID 637; in the data active means inhibition above about 30%); settings: yeast transport mutant growth, absorbance 615 nm, 18 h; stronger effect = higher value
[9] = H69AR cells + 2 uM doxorubicin, measured here: viability with 2 uM doxorubicin, stronger effect = lower value
[10] = H69AR cells, compound alone cytotoxicity

Sequence of Receptor tyrosine-protein kinase erbB-2 (Homo sapiens) (P04626 whole entry, looked up): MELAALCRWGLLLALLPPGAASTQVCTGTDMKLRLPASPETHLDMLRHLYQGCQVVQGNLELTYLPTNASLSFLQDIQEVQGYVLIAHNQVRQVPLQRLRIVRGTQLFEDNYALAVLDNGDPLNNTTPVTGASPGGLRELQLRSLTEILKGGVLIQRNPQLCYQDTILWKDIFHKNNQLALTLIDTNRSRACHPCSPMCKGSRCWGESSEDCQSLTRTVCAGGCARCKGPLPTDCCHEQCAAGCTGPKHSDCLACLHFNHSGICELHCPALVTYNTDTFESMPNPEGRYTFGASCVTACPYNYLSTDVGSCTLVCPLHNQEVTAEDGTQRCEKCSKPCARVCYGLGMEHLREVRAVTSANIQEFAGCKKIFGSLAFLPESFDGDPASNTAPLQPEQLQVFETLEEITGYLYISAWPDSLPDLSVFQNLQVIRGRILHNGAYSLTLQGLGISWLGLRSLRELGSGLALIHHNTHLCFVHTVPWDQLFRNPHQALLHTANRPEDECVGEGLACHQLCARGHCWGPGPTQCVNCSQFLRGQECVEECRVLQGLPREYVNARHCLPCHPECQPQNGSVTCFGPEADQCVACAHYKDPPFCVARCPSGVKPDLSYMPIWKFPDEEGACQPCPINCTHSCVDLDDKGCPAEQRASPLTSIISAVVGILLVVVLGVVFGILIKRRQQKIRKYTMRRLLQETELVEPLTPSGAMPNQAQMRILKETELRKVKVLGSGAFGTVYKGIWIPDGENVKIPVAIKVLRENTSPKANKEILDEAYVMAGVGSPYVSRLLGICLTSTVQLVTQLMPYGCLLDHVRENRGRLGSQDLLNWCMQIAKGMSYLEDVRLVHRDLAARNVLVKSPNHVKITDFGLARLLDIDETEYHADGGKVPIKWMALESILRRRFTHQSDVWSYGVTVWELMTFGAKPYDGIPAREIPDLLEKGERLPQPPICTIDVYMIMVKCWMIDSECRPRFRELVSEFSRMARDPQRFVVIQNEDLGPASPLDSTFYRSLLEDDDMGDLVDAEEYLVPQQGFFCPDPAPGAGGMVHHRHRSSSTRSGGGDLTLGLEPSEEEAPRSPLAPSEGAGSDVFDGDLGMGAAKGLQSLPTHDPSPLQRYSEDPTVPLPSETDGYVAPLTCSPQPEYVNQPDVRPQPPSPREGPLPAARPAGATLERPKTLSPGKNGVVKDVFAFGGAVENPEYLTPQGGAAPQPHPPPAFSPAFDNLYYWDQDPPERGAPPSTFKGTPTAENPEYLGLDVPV

For O=C(Cc1c(O)c2ccccc2[nH]c1=O)NCc1ccc(F)cc1, the viability [1] was 121%, the Her2 level [2] was 87.5% (inactive) and the viability [3] was 121% (inactive). The viability [4] was 90.5% (inactive), the viability [5] was 91.3% (inactive) and the differential viability (reversal) ([6]; H69AR cells + 2 uM doxorubicin) was 2.8% (inactive). For the same compound, the viability [6, 9] was 88.5%, the viability [6, 10] was 91.3% and the inhibition [7] was -4.87% (inactive). The inhibition [8] was 10% (inactive).

In the case of O=C1CC(N2CCN(c3cccc(C(F)(F)F)c3)CC2)C(=O)N1c1ccccc1 (stereo not given), the viability [1] is reported as 93.5%, the Her2 level [2] is reported as 112% (inactive) and the viability [3] is reported as 93.5% (inactive). The viability [4] was 92.3% (inactive), the viability [5] was 103% (inactive) and the differential viability (reversal) ([6]; H69AR cells + 2 uM doxorubicin) was 13% (inactive). For the same compound, the viability [6, 9] was 90%, the viability [6, 10] was 103% and the inhibition [7] was -2.08% (inactive). The inhibition [8] was -12.7% (inactive).

With Cc1ccnc(NC(=O)CCC(=O)N(CC(=O)NC2CCCCC2)c2cccc(C)c2C)c1 the viability [1] was 92.5%, the Her2 level [2] was 97.5% (inactive) and the viability [3] was 92.5% (inactive). The viability [4] was 92.1% (inactive), the viability [5] was 86.7% (inactive) and the differential viability (reversal) ([6]; H69AR cells + 2 uM doxorubicin) was -7.79% (inactive). For the same compound, the viability [6, 9] was 94.5%, the viability [6, 10] was 86.7% and the inhibition [7] was 0% (inactive). The inhibition [8] was 22.6% (inactive).

For CC(C)(C)NC(=O)NC(=O)COc1ccccc1C#N, the viability [1] was 104%, the Her2 level [2] was 90.5% (inactive) and the viability [3] was 104% (inactive). For the same compound, the viability [4] was 108% (inactive), the viability [5] was 106% (inactive) and the differential viability (reversal) ([6]; H69AR cells + 2 uM doxorubicin) was 25.7% (inactive). The viability [6, 9] was 80.7%, the viability [6, 10] was 106% and the inhibition [7] was -6.49% (inactive). The inhibition [8] was -2.38% (inactive).

With COc1ccc(-c2noc(COc3ccc4ccccc4c3Br)n2)cc1OC the viability [1] was 129%, the Her2 level [2] was 104% (inactive) and the viability [3] was 129% (inactive). For the same compound, the viability [4] was 112% (inactive), the viability [5] was 80.8% (inactive) and the differential viability (reversal) ([6]; H69AR cells + 2 uM doxorubicin) was 5.36% (inactive). The viability [6, 9] was 75.5%, the viability [6, 10] was 80.8% and the inhibition [7] was -4.21% (inactive). The inhibition [8] was -3.23% (inactive).

For N#CCSc1nc2c(c(C3CC=CCC3)c1C#N)CCC2 (stereo not given), the viability [1] was 88.5%, the Her2 level [2] was 81.5% (inactive) and the viability [3] was 88.5% (inactive). For the same compound, the viability [4] was 63.4% (inactive), the viability [5] was 100% (inactive) and the differential viability (reversal) ([6]; H69AR cells + 2 uM doxorubicin) was 12.8% (inactive). The viability [6, 9] was 87.2%, the viability [6, 10] was 100% and the inhibition [7] was -3.07% (inactive). For the same compound, the inhibition [8] was -1.94% (inactive).

For Cc1cccc(CS(=O)(=O)Cc2ccc(C(=O)NCC3CCCO3)o2)c1 (stereo not given), the viability [1] was 85.5%, the Her2 level [2] was 108% (inactive) and the viability [3] was 85.5% (inactive). For the same compound, the viability [4] was 114% (inactive), the viability [5] was 94.7% (inactive) and the differential viability (reversal) ([6]; H69AR cells + 2 uM doxorubicin) was -7.89% (inactive). The viability [6, 9] was 103%, the viability [6, 10] was 94.7% and the inhibition [7] was -2.89% (inactive). The inhibition [8] was -4.19% (inactive).

For Cc1cc(C(=O)NCCCN2CCN(C3CCCCC3)CC2)n(-c2ccccc2)n1, the viability [1] was 94%, the Her2 level [2] was 111% (inactive) and the viability [3] was 94% (inactive). The viability [4] was 111% (inactive), the viability [5] was 103% (inactive) and the differential viability (reversal) ([6]; H69AR cells + 2 uM doxorubicin) was 11.8% (inactive). For the same compound, the viability [6, 9] was 90.8%, the viability [6, 10] was 103% and the inhibition [7] was 1.73% (inactive). The inhibition [8] was -8.33% (inactive).

In the case of COc1ccc(-n2c(Cc3cccn3C)nnc2SCC(=O)NCC2CCCO2)cc1 (stereo not given), the viability [1] is reported as 100%, the Her2 level [2] is reported as 107% (inactive) and the viability [3] is reported as 100% (inactive). For the same compound, the viability [4] was 93.9% (inactive), the viability [5] was 100% (inactive) and the differential viability (reversal) ([6]; H69AR cells + 2 uM doxorubicin) was 7.7% (inactive). For the same compound, the viability [6, 9] was 92.3%, the viability [6, 10] was 100% and the inhibition [7] was -0.9% (inactive). The inhibition [8] was 3% (inactive).

For CC(C)Cc1cc(C(=O)Nc2c(F)cc(F)cc2Br)no1, the viability [1] was 88.5%, the Her2 level [2] was 106% (inactive) and the viability [3] was 88.5% (inactive). The viability [4] was 107% (inactive), the viability [5] was 113% (inactive) and the differential viability (reversal) ([6]; H69AR cells + 2 uM doxorubicin) was 30% (inactive). For the same compound, the viability [6, 9] was 82.8%, the viability [6, 10] was 113% and the inhibition [7] was 0.64% (inactive). For the same compound, the inhibition [8] was -4.33% (inactive).

With O=C(OC1CCOC1=O)c1ccc(S(=O)(=O)N2CCCCCC2)cc1 (stereo not given) the viability [1] was 95.5%, the Her2 level [2] was 113% (inactive) and the viability [3] was 95.5% (inactive). The viability [4] was 95.3% (inactive), the viability [5] was 106% (inactive) and the differential viability (reversal) ([6]; H69AR cells + 2 uM doxorubicin) was 12.5% (inactive). The viability [6, 9] was 93.6%, the viability [6, 10] was 106% and the inhibition [7] was 0.26% (inactive). The inhibition [8] was 1.83% (inactive).

For CCOc1ccc(OCc2cccc(C(=O)O)c2)cc1, the viability [1] was 108%, the Her2 level [2] was 106% (inactive) and the viability [3] was 108% (inactive). For the same compound, the viability [4] was 77.6% (inactive), the viability [5] was 89.6% (inactive) and the differential viability (reversal) ([6]; H69AR cells + 2 uM doxorubicin) was 10.5% (inactive). For the same compound, the viability [6, 9] was 79.1%, the viability [6, 10] was 89.6% and the inhibition [7] was -1.6% (inactive). The inhibition [8] was -3.87% (inactive).

With O=C(c1cc2n(n1)C(C(F)(F)F)CC(c1ccc(Cl)cc1)N2)N1CCCC1 (stereo not given) the viability [1] was 86.5%, the Her2 level [2] was 68% (inactive) and the viability [3] was 86.5% (inactive). For the same compound, the viability [4] was 82.1% (inactive), the viability [5] was 90.9% (inactive) and the differential viability (reversal) ([6]; H69AR cells + 2 uM doxorubicin) was -0.385% (inactive). For the same compound, the viability [6, 9] was 91.3%, the viability [6, 10] was 90.9% and the inhibition [7] was -6.84% (inactive). For the same compound, the inhibition [8] was 3.17% (inactive).

In the case of CC(CN1CCN(C)CC1)OC(=O)c1ccc(Cl)cc1Cl (stereo not given), the viability [1] is reported as 127%, the Her2 level [2] is reported as 90.5% (inactive) and the viability [3] is reported as 127% (inactive). For the same compound, the viability [4] was 88.6% (inactive), the viability [5] was 102% (inactive) and the differential viability (reversal) ([6]; H69AR cells + 2 uM doxorubicin) was 14% (inactive). The viability [6, 9] was 88.2%, the viability [6, 10] was 102% and the inhibition [7] was -4.53% (inactive). The inhibition [8] was 10% (inactive).

With CC(C)CNC(=O)C1C2C=CC(C2)C1C(=O)O (stereo not given) the viability [1] was 96%, the Her2 level [2] was 96% (inactive) and the viability [3] was 96% (inactive). For the same compound, the viability [4] was 108% (inactive), the viability [5] was 111% (inactive) and the differential viability (reversal) ([6]; H69AR cells + 2 uM doxorubicin) was 9.12% (inactive). The viability [6, 9] was 102%, the viability [6, 10] was 111% and the inhibition [7] was -1.33% (inactive). The inhibition [8] was -1.77% (inactive).

With O=C(NCCCN1CCCC1=O)c1cncc(Br)c1 the viability [1] was 97%, the Her2 level [2] was 83.5% (inactive) and the viability [3] was 97% (inactive). The viability [4] was 98.5% (inactive), the viability [5] was 103% (inactive) and the differential viability (reversal) ([6]; H69AR cells + 2 uM doxorubicin) was 10.1% (inactive). The viability [6, 9] was 93%, the viability [6, 10] was 103% and the inhibition [7] was -6.67% (inactive). The inhibition [8] was 6.56% (inactive).
